In data set [1] the target is T1, Cannabinoid receptor 2 (Homo sapiens, UniProt P34972). Kind of data set: Displacement of [3H]CP55940 from human CB2 receptor expressed in CHO cells incubated for 1 hr. Format: cell-based.
The target in data set [2] is Cannabinoid receptor 1 (Homo sapiens, UniProt P21554). The data set can be described thus: biochemical. Format: cell-based, CHO.
Data set [3] is filed under the species Homo sapiens. The data set can be described thus: Selectivity index, ratio of Ki for human CB1 receptor to KI for human CB2 receptor.
Data set [4] concerns the target T1, Cannabinoid receptor 2. The data set can be described thus: Inverse agonist activity at human CB2 receptor expressed in CHO cells assessed as increase in forskolin-induced cAMP accumulation incubated for 45 mins by TR-FRET method based LANCE cAMP assay. The format is functional, cell-based.
The test system of data set [5] is Bone marrow cell. Kind of data set: Inhibition of osteoclastogenesis in human mononuclear bone marrow cells incubated for 3 weeks at 37 degC by osteoclast formation assay. The format is functional, cell-based. In outline: (§1)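 Nonadherent human marrow mononuclear cells from healthy donors, 2×10^5 per well, in MEM with 20% horse serum, 10 ng/mL M-CSF and 25 ng/mL RANKL (legend states RANKL 50 ng/mL). Compounds present throughout, with drug-containing half-medium changes twice weekly; 3 weeks at 37 °C, 5% CO2. 23c6 antibody stain; 23c6+ cells with ≥3 nuclei counted; triplicate, mean ± SD.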

The subject of data set [6] is PBMC. Kind of data set: Toxicity against human PBMC assessed effect on cell viability at 1 to 10 uM incubated for 72 hrs by trypan blue dye exclusion method. The format is cell-based. In outline:
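PBMC from healthy medication-free donors, isolated on Ficoll-Hypaque, washed in ice-cold PBS. Cells held in medium with 10% inactivated FBS and 2 mM glutamine (5×10^5/mL; legend 10^5 cells/well). Compounds come from a 50 mM DMSO stock, final DMSO 0.02%, exposure 72 h. Viability read by trypan blue exclusion; three assays, mean ± SD.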

For data set [7], the system named is Bone marrow cell. Kind of data set: Inhibition of osteoclastogenesis in human mononuclear bone marrow cells at 1 uM incubated for 3 weeks at 37 degC by osteoclast formation assay. The format is functional. The settings on record: 504 h. In outline: as §1
Data set [8] concerns Bone marrow cell. Kind of data set: Inhibition of osteoclastogenesis in human mononuclear bone marrow cells at 0.1 uM incubated for 3 weeks at 37 degC by osteoclast formation assay. Format: functional. The conditions noted are these: 504 h. A digest of the protocol: as §1
The test system of data set [9] is Bone marrow cell. The data set can be described thus: Inhibition of osteoclastogenesis in human mononuclear bone marrow cells at 10 uM incubated for 3 weeks at 37 degC by osteoclast formation assay. Format: functional. The settings on record: 504 h. A digest of the protocol: as §1

T1 sequence (P34972 whole entry): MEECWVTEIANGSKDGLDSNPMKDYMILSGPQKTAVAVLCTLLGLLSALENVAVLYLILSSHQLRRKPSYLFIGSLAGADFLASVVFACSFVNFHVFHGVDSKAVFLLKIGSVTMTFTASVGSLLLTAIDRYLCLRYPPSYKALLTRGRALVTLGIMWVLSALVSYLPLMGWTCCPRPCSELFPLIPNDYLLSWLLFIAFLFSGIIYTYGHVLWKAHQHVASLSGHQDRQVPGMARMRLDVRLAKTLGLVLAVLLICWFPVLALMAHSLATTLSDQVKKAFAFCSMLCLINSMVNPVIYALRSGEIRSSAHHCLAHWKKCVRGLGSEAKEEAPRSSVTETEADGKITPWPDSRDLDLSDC
Cannabinoid receptor 1, sequence (P21554 whole entry): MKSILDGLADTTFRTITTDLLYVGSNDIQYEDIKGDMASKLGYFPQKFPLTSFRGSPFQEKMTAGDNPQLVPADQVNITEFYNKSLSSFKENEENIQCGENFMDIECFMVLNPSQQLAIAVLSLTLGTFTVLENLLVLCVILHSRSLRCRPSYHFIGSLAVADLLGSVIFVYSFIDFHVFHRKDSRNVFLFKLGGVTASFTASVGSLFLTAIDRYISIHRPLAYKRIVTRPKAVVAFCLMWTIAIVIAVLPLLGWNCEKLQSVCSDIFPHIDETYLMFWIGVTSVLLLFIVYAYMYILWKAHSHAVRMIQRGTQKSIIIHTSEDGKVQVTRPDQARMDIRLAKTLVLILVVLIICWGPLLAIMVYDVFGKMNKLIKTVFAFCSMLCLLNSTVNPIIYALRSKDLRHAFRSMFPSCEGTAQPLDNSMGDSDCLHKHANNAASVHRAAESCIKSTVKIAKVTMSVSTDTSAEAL

For the molecule `O=C(Cc1ccc(C(F)(F)F)cc1)NC(NC(=O)Cc1ccc(C(F)(F)F)cc1)c1ccc(C(F)(F)F)cc1`, the inhibition constant (Ki) in data set [1] is over 20 µM.
In turn, `Cc1ccc(C(NC(=O)Cc2ccc(Cl)cc2)NC(=O)Cc2ccc(Cl)cc2)cc1` returned an inhibition constant Ki in data set [2] of over 20 µM. In addition, the Ratio Ki in [3] is over 43.
With `O=C(Cc1ccc(C(F)(F)F)cc1)NC(NC(=O)Cc1ccc(C(F)(F)F)cc1)c1ccc(Cl)cc1`, the Ki in data set [1] is over 20 µM.
With `O=C(Cc1ccccc1)NC(NC(=O)Cc1ccccc1)c1ccc(N2CCCC2)cc1`, the inhibitory constant (Ki) in [1] was 0.071 µM; in data set [2] it was over 20 µM. In data set [3], the Ratio Ki was over 281. In data set [4], the EC50 amounted to 0.0171 µM.
Molecule `COc1ccc(C(NC(=O)Cc2ccc(Cl)cc2)NC(=O)Cc2ccc(Cl)cc2)cc1` registered a Ki in data set [2] of over 20 µM. In addition, in data set [3], the Ratio Ki was over 65.
`O=C(Cc1ccc(Cl)cc1)NC(NC(=O)Cc1ccc(Cl)cc1)c1ccccc1` came in with a Ki in [1] of over 20 µM.
For `Cc1ccc(Cn2nc(C(=O)NC3C4(C)CCC(C4)C3(C)C)cc2-c2ccc(Cl)c(C)c2)cc1` (centres undefined), the inhibition entry in data set [5] was “Dose-dependent effect”.
Turning to `CCN(CC)c1ccc(C(NC(=O)/C=C/c2ccccc2)NC(=O)/C=C/c2ccccc2)cc1`, the figures for the Ki in data set [1] and in data set [2] were 0.167 µM and over 20 µM, respectively. In addition, the Ratio Ki in data set [3] was over 119.
In turn, `O=C(Cc1ccc(Cl)cc1)NC(NC(=O)Cc1ccc(Cl)cc1)c1ccc(C(F)(F)F)cc1` returned a Ki in [2] of over 20 µM. The Ratio Ki in [3] is over 198.
With `O=C(Cc1ccccc1)NC(NC(=O)Cc1ccccc1)c1ccc(N(Cc2ccccc2)Cc2ccccc2)cc1`, the Ki in data set [1] is 0.203 µM; in data set [2] it was over 20 µM. In addition, the Ratio Ki in data set [3] was over 99.
Take `Cc1ccc(Cn2nc(C(=O)N[C@@H]3C(C)(C)[C@@H]4CC[C@@]3(C)C4)cc2-c2ccc(Cl)c(C)c2)cc1` [SR-144528]: the Activity entry in data set [6] is given as “Non-toxic”.
In data set [2], `CCCCN(CCCC)c1ccc(C(NC(=O)Cc2ccccc2)NC(=O)Cc2ccccc2)cc1` came in with a Ki of over 20 µM. Besides, the Ratio Ki in data set [3] was over 90.
For `CCCCCCCC(=O)NC(NC(=O)CCCCCCC)c1ccc(N(CC)CC)cc1` the same measures were over 20 µM and over 136.
Consider `CCN(CC)c1ccc(C(NC(=O)C(C)(C)C)NC(=O)C(C)(C)C)cc1`, for which the Ki in data set [2] was over 20 µM.
In turn, `CCCCCC(=O)NC(NC(=O)CCCCC)c1ccc(N(CC)CC)cc1` registered a Ki in data set [2] of over 20 µM. Also, in data set [3], the Ratio Ki is over 800. The EC50 in [4] worked out at 0.0134 µM.
Take `CC(C)Oc1ccc(C(NC(=O)Cc2ccccc2)NC(=O)Cc2ccccc2)cc1`: the inhibition result in [5] is “Dose-dependent effect”. Also, the Activity entry in [6] is listed as “Non-toxic”. Further, the Ki in data set [2] was over 20 µM.
Take `O=C(Cc1ccccc1)NC(NC(=O)Cc1ccccc1)c1ccc([N+](=O)[O-])cc1`: the Ki in data set [1] was over 20 µM.
For `CCCCCC(NC(=O)Cc1ccccc1)NC(=O)Cc1ccccc1`, the Ki in data set [2] is over 20 µM.
With `Cc1ccc(C(NC(=O)Cc2ccc(C(F)(F)F)cc2)NC(=O)Cc2ccc(C(F)(F)F)cc2)cc1`, the Ki in [1] was over 20 µM.
Consider `CCCN(CCC)c1ccc(C(NC(=O)Cc2ccccc2)NC(=O)Cc2ccccc2)cc1`, for which the Ki in data set [1] was 0.022 µM; in data set [2], over 20 µM. Further, in data set [4], the EC50 is 0.0283 µM.
In turn, `O=C(Cc1ccccc1)NC(NC(=O)Cc1ccccc1)c1ccc(N2CCCCC2)cc1` gave a Ki in [2] of over 20 µM. The Ratio Ki in data set [3] was over 34.
For `O=C(Cc1ccccc1)NC(Cc1ccccc1)NC(=O)Cc1ccccc1`, the Ki in [1] and in data set [2] was over 20 µM in each case.
`CCN(CC)c1ccc(C(NC(=O)CCc2ccccc2)NC(=O)CCc2ccccc2)cc1`: the figures for the Ki in [1] and in [2] were 0.213 µM and over 20 µM, respectively.
As to `CCN(CC)c1ccc(C(NC(=O)c2ccccc2)NC(=O)c2ccccc2)cc1`, the Ki in data set [2] was over 20 µM. For the same molecule, the Ratio Ki in data set [3] was over 29.
For `COc1ccc(C(NC(=O)Cc2ccccc2)NC(=O)Cc2ccccc2)cc1` the same measures were over 20 µM and over 26.
For the molecule `O=C(Cc1ccc(Cl)cc1)NC(NC(=O)Cc1ccc(Cl)cc1)c1ccc([N+](=O)[O-])cc1`, the Ki in data set [1] was over 20 µM.
For `O=C(Cc1ccc(Cl)cc1)NC(NC(=O)Cc1ccc(Cl)cc1)c1ccccc1C(F)(F)F`, in data set [2], the inhibitory constant (Ki) was over 20 µM. Further, the Ratio Ki in data set [3] is over 127.
For `O=C(Cc1ccccc1)NC(NC(=O)Cc1ccccc1)c1ccc(C(F)(F)F)cc1` the same measures were over 20 µM and over 34.
`CCN(CC)c1ccc(C(NC(=O)C(C)C)NC(=O)C(C)C)cc1` came in with a Ki in [2] of over 20 µM.
On the same count and under the same terms, next, `O=C(Cc1ccccc1)NC(CCc1ccccc1)NC(=O)Cc1ccccc1`: over 20 µM.
On to `CCN(CC)c1ccc(C(NC(=O)Cc2ccccc2)NC(=O)Cc2ccccc2)cc1`, for which the inhibition result in data set [5] was “Dose-dependent effect”. Further, the Activity result in data set [6] is given as “Non-toxic”. In [2], this molecule registered a Ki of over 20 µM. The inhibition at 1 µM in data set [7] is 79%. Further, the Ratio Ki in data set [3] is over 313. The same molecule registered an inhibition at 0.1 µM in data set [8] of 72%. Besides, in data set [4], the EC50 came to 0.00573 µM. In data set [9], this molecule gave an inhibition at 10 µM of 84%.
Turning to `COc1ccc(C(NC(=O)Cc2ccc(C(F)(F)F)cc2)NC(=O)Cc2ccc(C(F)(F)F)cc2)cc1`, the Ki in data set [1] is over 20 µM.
Still for that read-out and setting: the figure for `Nc1ccc(C(NC(=O)Cc2ccccc2)NC(=O)Cc2ccccc2)cc1` is 12.6 µM; for `O=C(Cc1ccc(Cl)cc1)NC(NC(=O)Cc1ccc(Cl)cc1)c1ccc(F)cc1` it is over 20 µM.
In data set [2], `O=C(Cc1ccccc1)NC(/C=C/c1ccccc1)NC(=O)Cc1ccccc1` displayed a Ki of over 20 µM.
`O=C(Cc1ccc(C(F)(F)F)cc1)NC(NC(=O)Cc1ccc(C(F)(F)F)cc1)c1ccccc1F`: in data set [1], the Ki was over 20 µM.
As to `CN(C)c1ccc(C(NC(=O)Cc2ccccc2)NC(=O)Cc2ccccc2)cc1`, the inhibition entry in data set [5] was “Dose-dependent effect”. Also, the Activity result in data set [6] is reported as “Non-toxic”. In data set [2], this molecule yielded a Ki of over 20 µM. The Ratio Ki in data set [3] is over 26. In addition, in data set [4], the EC50 was 0.159 µM.
`CCCCC(=O)NC(NC(=O)CCCC)c1ccc(N(CC)CC)cc1`: the Ki in [2] is over 20 µM. In data set [3], the Ratio Ki was over 109.
For `O=C(Cc1ccc(Cl)cc1)NC(NC(=O)Cc1ccc(Cl)cc1)c1ccc(Cl)cc1` the same measures were over 20 µM and over 130.
As to `CC(C)c1ccc(C(NC(=O)Cc2ccccc2)NC(=O)Cc2ccccc2)cc1`, the inhibition result in data set [5] is “Dose-dependent effect”. For the same molecule, the Activity entry in [6] is given as “Non-toxic”. In [2], this molecule yielded a Ki of over 20 µM. Also, the EC50 in data set [4] stood at 0.00411 µM.
For `O=C(Cc1ccc(C(F)(F)F)cc1)NC(NC(=O)Cc1ccc(C(F)(F)F)cc1)c1ccc(F)cc1`, the Ki in data set [1] is over 20 µM.
Same read-out and setting: next, `O=C(Cc1ccc(C(F)(F)F)cc1)NC(NC(=O)Cc1ccc(C(F)(F)F)cc1)c1ccccc1`: over 20 µM.
Turning to `CCCCCCCCCC(=O)NC(NC(=O)CCCCCCCCC)c1ccc(N(CC)CC)cc1`, in data set [2], the Ki was over 20 µM.

The values above are taken from ChEMBL document CHEMBL2177038 (J Med Chem, 2012).
